Assay results of several laboratories.
Protocols differ between the studies behind these lines.
Target: Serine/threonine-protein kinase 4 (STK4, Homo sapiens, UniProt Q13043)
One construct used (Q13043 1-487): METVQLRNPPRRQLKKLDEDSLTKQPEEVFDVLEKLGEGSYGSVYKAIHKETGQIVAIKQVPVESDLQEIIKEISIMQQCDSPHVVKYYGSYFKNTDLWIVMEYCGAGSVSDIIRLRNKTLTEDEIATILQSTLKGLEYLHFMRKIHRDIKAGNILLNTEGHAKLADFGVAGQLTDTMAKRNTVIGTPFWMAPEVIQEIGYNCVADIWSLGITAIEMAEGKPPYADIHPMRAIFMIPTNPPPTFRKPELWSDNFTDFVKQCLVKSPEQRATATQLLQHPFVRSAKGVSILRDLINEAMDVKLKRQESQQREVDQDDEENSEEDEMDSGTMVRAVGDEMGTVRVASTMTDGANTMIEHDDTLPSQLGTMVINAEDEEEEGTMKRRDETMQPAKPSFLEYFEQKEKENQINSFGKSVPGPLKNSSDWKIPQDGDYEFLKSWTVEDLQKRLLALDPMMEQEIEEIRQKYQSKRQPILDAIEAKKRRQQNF

Structure (SMILES) | observed | technique | concentration | remaining binding [%]
N#CC1(c2ccccn2)CCN(Cc2cc(C(=O)N3CCCC3)c(=O)n3ccccc23)CC1 | cell-free assay | competition with immobilised ligand | 1 µM | 88
O=C(NCC1CCOCC1)c1n[nH]cc1NC(=O)c1c(F)cccc1F | binding | competition with immobilised ligand | 1 µM | 100
Cc1cnn2ncc(-c3ccnc(N(C)C)n3)c2c1 | binding | – | 1 µM | 97
c1cncc(-c2cccc(Nc3nccc(NC4CCCCC4)n3)c2)c1 | binding | competition with immobilised ligand | 10 µM | 97
N[C@H]1CCN(c2nccc(-c3cnn4ncccc34)n2)C1 | binding | – | 1 µM | 100
CCCOc1ccc([C@@H]2[C@@H](C(=O)O)[C@H](c3ccc4c(c3)OCO4)CN2CC(=O)Nc2c(CC)cccc2CC)cc1 | cell-free assay | competition with immobilised ligand | 1 µM | 95
COc1ccnn2ncc(-c3ccnc(N(C)C)n3)c12 | binding | – | 1 µM | 100
COc1ncc2cc3ccccc3nc2c1C#N | cell-free assay | competition with immobilised ligand | 5 µM | 96
CN(C)c1nccc(-c2cnn3ncccc23)n1 | binding | – | 1 µM | 100
COc1cccc(CNC(=O)c2nc3scc(COCc4ccc(C(=O)O)cc4)c3c(=O)[nH]2)c1 | cell-free assay | competition with immobilised ligand | 1 µM | 75
Cc1cnc(Nc2ccc(C(=O)N3CCC(N4CCCC4)CC3)cc2)nc1-c1cc2ccccc2s1 | binding | competition with immobilised ligand | 1 µM | 100
CNC(=O)[C@@H]1CC[C@@H](n2c(-c3ccc4cnccc4c3)nc3ccc(C(=O)NCc4cccc(C(N)=O)c4)cc32)C1 | binding | competition with immobilised ligand | 1 µM | 81
O=C(NCCCN1CCOCC1)c1ccc(Nc2nccc(-c3cc4ccccc4s3)n2)cc1 | binding | competition with immobilised ligand | 1 µM | 100
FC(F)(F)Oc1cccc(-c2cnc3ccc(-c4ccncc4)nn23)c1 | cell-free assay | competition with immobilised ligand | 5 µM | 100
O=C1CCc2cc(Nc3cc(OC4CCOCC4)c([N+](=O)[O-])cc3Cl)ccc2N1 | cell-free assay | competition with immobilised ligand | 1 µM | 100
O=C(c1ccc(Nc2ncc(Cl)c(-c3cc4ccccc4s3)n2)cc1)N1CCC(N2CCCC2)CC1 | binding | competition with immobilised ligand | 1 µM | 100
CN(CCCC(F)(F)F)c1nccc(-c2cnn3ncccc23)n1 | binding | – | 1 µM | 89
Nc1c(C(=O)NCc2ccc(C(=O)NCCCC3CCCCC3)cc2)cnn1-c1ccccc1 | cell-free assay | competition with immobilised ligand | 0.1 µM | 100
C[C@H]1CCN(c2nccc(-c3cnn4ncccc34)n2)C1 | binding | – | 1 µM | 82
CS(=O)(=O)c1cc(C2(NC(=O)c3cncc4c3cnn4-c3ccc(F)cc3)CC2)ccn1 | cell-free assay | competition with immobilised ligand | 1 µM | 77
